Measurements: the EternaBench riboswitch data

System: MS2 coat protein
Assay: apparent Kd, MS2 coat protein; higher = weaker binding; RNA-MaP array; FMN 200 µM where present
Outline: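 Designs were transcribed by stalled E. coli RNA polymerase on Illumina sequencing-chip clusters. They were titrated with SNAP-549-labelled MS2 coat protein from 0.7 or 1.5 nM, doubling to 3 µM, in 100 mM Tris-HCl pH 7.5, 80 mM KCl, 4 mM MgCl2, BSA, DTT, yeast tRNA and Tween-20, without and then with constant ligand. The apparent Kd is the median of filtered per-cluster fits after normalisation of green signal to red-channel RNA signal and control-cluster median Fmax.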

[1] = designed as: ON switch for flavin mononucleotide, no ligand
[2] = ligand present: flavin mononucleotide, designed as: ON switch for flavin mononucleotide
[3] = designed as: OFF switch for flavin mononucleotide, no ligand
[4] = ligand present: flavin mononucleotide, designed as: OFF switch for flavin mononucleotide

Sequence	apparent Kd [1]	apparent Kd [2]	apparent Kd [3]	apparent Kd [4]
UCAUGCAUAGCGAUAUGAUCGAGAGAUCAUGUCGCUAAAUUUAGAAGGACAUGAGGAUCACCCAUGUAGGAUAUGGGAGCAUGA	43 nM	11 nM	–	–
GGGUGAUCCUUAGGAUAUCCCGCGCCAAAGUGCGUUUAUACUACAUGAGGAUCACCCAUGUAACGGGAGAAGGGAGGAAGCCCG	11 nM	4.31 nM	–	–
AAAUCUUACGAAGGAUAUACAAACAUGAGGAUCACCCAUGUGUGUUUCGUGUAACUGAAAUUCGGGUAGAAGGUCGUAGACAUA	–	–	24.3 nM	15 nM
GUGCCUUGGGAGAAGGUAUUAAGCAAAGCAAUAUAAGGAUAUUCAUACCGGAAACGGACAUGAGGAUCACCCAUGUGGCACAAA	713 nM	233 nM	–	–
UAUAUAUAGUAAGGAUAUGUAUAUAUGUUAUAAACAGAAGGUACUGACAUGAGGAUCACCCAUGUUUUAGUGUGGGCAUGUAGA	–	–	66.2 nM	96 nM
CGUACCAUGUAGAAGGCAUAUCUCAAAGAGAUAUGAGGAUAUACAUGAGGAUCACCCAUGUAAAUGUACUCCAGGAAACUGGAA	–	–	47.8 nM	222 nM
AAGAAGUCAGGAUAUGCAUGGCGGGACUUGCGUCGUGGCGUGCAGAAGGGACAUGAGGAUCACCCAUGUAAAGA	–	–	49.4 nM	41.7 nM
GGUCGUCACAUUUACAUGAGGAUCACCCAUGUCGAAAGACAUGAGGAUAUGCUACCUAAUUGGUAGCAGAAGGCAUGGACGACC	455 nM	234 nM	–	–
CAUCUCUAUGUAGGAUAUAGGACAACAACAGCACUAGAAGGACAUGAGGAUCACCCAUGUACACUACUCGCGUCAUCGUCUCGC	–	–	6.01 nM	6.22 nM
CGGGAUAGGAAGGGCGAAAGCCCACAUGAGGAUCACCCAUGUAGAAGGCGGGCCGCAACGCGGCCCGAGGAUAUACACUAUCCA	–	–	6.63 nM	12.7 nM
UGCAUGCUAGGAUAUACGAAACAUUAGGGUUCUUCGUAUGAACAUGAGGAUCACCCAUGUAGAAGGAGCGUGCU	–	–	35.5 nM	191 nM
CUUUUGUGAGGAUAUUAGUAGUAAAUAAAUAAAAUUAUUACUGAGAAGGCACAUGAGGAUCACCCAUGUUCCUC	–	–	32.5 nM	405 nM
ACGCUUUGGGAGAAGGUACGUUAAUUAUUUUCCACAUGAGGAUCACCCAUGUAAGGAUAUCCCGGCGUGAAAUAGGCUACAGCA	–	–	6.71 nM	8.08 nM
UUGGACGUCGUAGGAUAUGUAGGAUAUUCCUACAUGAGGAUCACCCAUGUUGACAUGGAAGAAGGACCGAAGGACGAUGUCCAU	148 nM	691 nM	–	–
GUAGCAUACCGAGGAUAUUCUUACCGGAAACGGACAUGAGGAUCACCCAUGUGGCGAAAGCCUUUGGAGAAGGCGGAAUGCUAC	12.4 nM	12.4 nM	–	–
GGAGCACACAUUAACAUGAGGAUCACCCAUGUCAAAAGACAUGAGGAUAUGGAUCCGAAAAGGACCCAGAAGGCAUGGUGCUCC	427 nM	21.8 nM	–	–
UGUUGUUCAGGAUAUGAUGUGUUAUACAUGAGGAUCACCCAUGUGGGUCCUGAUUUGGCGUCAGAAGGGAAUGUUG	–	–	116 nM	200 nM
CGUUUGUAAGGAUAUAGCCACAUUACGAAUAAGUAGUGUGGCUAGAAGGUACAUGAGGAUCACCCAUGUAUGGG	–	–	157 nM	192 nM
GGACGUCAGAUUAACAUGAGGAUCACCCAUGUCUUUUGACAUGAGGAUAUGGAAGGUAAUUCCUUCCAGAAGGCAUGGACGUCC	1020 nM	114 nM	–	–
CUAAGACGAUGUCACGUUGUCGGGACAGAAGGCACGUACAUGAGGAUCACCCAUGUAAAACACAGUGAGGAUAUGUACCUGCGA	30.8 nM	8.1 nM	–	–
AUUAUAAAGUCAGGAUAUCGGUUUAUAAUAUUACGAGAAGGGACAUGAGGAUCACCCAUGUAUUAACACUACUAUGUCAACUAA	–	–	46.6 nM	43.4 nM

Sequence	apparent Kd [1]	apparent Kd [2]	apparent Kd [3]	apparent Kd [4]
GGUGCGUAUGUGAGGAUAUGCUGGUCCUUGGAUCAGCAGAAGGCACAUGAGGAUCACCCAUGUGGUGUCGUACA	–	–	347 nM	40.1 nM
UCGUUAUAUGAAGGAUAUACUUAACAUGAGGAUCACCCAUGUGGUGUUGUGAGUGAGUGAGUUUAGUAGAAGGUCAAUUCUUUU	–	–	212 nM	214 nM
ACAUGGUAGUAGAAGGGUAUUACUUUAGAAUCAACCAUUAGUUUAUUUUAUACAGGAUAUGCUAACAUGAGGAUCACCCAUGUU	–	–	10.4 nM	8.25 nM
CUGUUAUAGGUCCAGAAUUACAACAUGAGGAUCACCCAUGUGCAGGAUAUCGGGUUGAUAGGCGCCGAGAAGGGUAUAGUCACG	–	–	75.8 nM	70.8 nM
GGGUGGCGUAGAGGAUAUGUGUUACAUGAGGAUCACCCAUGUGCAUAUGAUGUUCGUGUGUGUGCAUAGAAGGCUACGUCGCUA	28.3 nM	24.3 nM	–	–
GGGUGAGACGAGAAGGGAUUUUCACAUGAGGAUCACCCAUGUCGAGUAGUCAGGAUAUCGGGCCAUGAUUACCCUAUAGAAGAC	298 nM	70.5 nM	–	–
GUUGUGCGAGGAUAUAUGUGAGGUUUGCCUCAACAGGUAAUACAUGAGGAUCACCCAUGUAGAAGGCGCAUGAG	–	–	102 nM	589 nM
UCUGCCGCCGUGAGGAUAUGCCCGCGCGCCCGCGGGCAGAAGGCACAUGAGGAUCACCCAUGUCCCGCGGCUUU	–	–	15.1 nM	39.5 nM
ACAUGAGGAUCACCCAUGUUGAUAGUAGAAGGGACAGAGAAGAAGAAACAUGAGGAUCACCCAUGUCAGGAUAUGCGAAUUGGA	36.4 nM	33.6 nM	–	–
CUUUUGUGAGGAUAUCAGUAGUAAAUAAAUAAAAUAACUACUGAGAAGGCACAUGAGGAUCACCCAUGUUCCUC	–	–	35.8 nM	223 nM
GCACUCAAGUUAGGAUAUGGACCAGAAACUGGUCCAGAAGGAACAUGGGAACAUGAGGAUCACCCAUGUUCCAGAAACGAGUGC	840 nM	186 nM	–	–
ACUAAACGAGGAUAUACUGACAGGCCUCAGGCAUACAUCAAACAUGAGGAUCACCCAUGUAGAAGGCGUAAACU	–	–	32.8 nM	32.8 nM
GUUACAUGAGGAUCACCCAUGUAUGUGUGGGAGUAAGUGUCUUAGGAUAUCUAUGAUUUAAAUUAAGAGAAGGAAGAUUGUUGU	101 nM	117 nM	–	–
AUAAAUGAUGAGGAUAUCACUAGCGAUAGCUAGUGAGAAGGCAUCACAUGAGGAUCACCCAUGUGCUCCAAUAA	–	–	115 nM	486 nM
GGAAUACAUGAGGAUCACCCAUGUAAGGAUAUGCUGAAUAACACGGAAUAAUCGUGCAGCAGAAGGUACAAAGG	–	–	145 nM	111 nM
ACGUCGAGCCAGAAGGCAACAUGAGGAUCACCCAUGUAGUCCGGCUCGUGUUGAGGAUAUGGCACCCGCGCUGAAGGCGCAGGU	–	–	5.43 nM	7.55 nM
AAAUUUAACGAAGGAUAUGCUGACAUGAGGAUCACCCAUGUGUGCCUUGUGUUACUGACUCGGAAGCAGAAGGUCGUAUACAUA	–	–	400 nM	552 nM
UGUCGGAGCAGAGGAUAUACAUGAGGAUCACCCAUGUAAAUGGAAUAAGCCUGGAAACAGGCAAUGUAGAAGGCUGCUCCGACA	–	–	69 nM	628 nM
UGAAAUCAUGUAGGAUAUGCAUGGCGAAGCUACGCAGAAGGACAUGAGGAUCACCCAUGUUAUAGCUACCCAGUUUGGUGGCAA	–	–	49.8 nM	151 nM
UGCUGGUGACAGCAUCCAUCAAAACAUGAGGAUCACCCAUGUAGAAGGCUGUACGGUUACCGUACAGAGGAUAUACAAUGAUGG	–	–	7.27 nM	8.69 nM
CCUAUGUGAGGAUAUCACUGGUCUUUUCAUUAGAUGAUCAGUGAGAAGGCACAUGAGGAUCACCCAUGUCAGUG	–	–	90.7 nM	26.7 nM
